Assay results from publication PMC7302971 (Bioorganic chemistry, 2020).
Like-named read-outs stand apart in the source and are kept apart here.

What was measured:
K-562 leukemia cells = test: Differential Nuclear Staining; format: cell-based, human
Procedure, shortened: (§1)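 Cells were seeded at 10,000/well and exposed to test compound for 48 h at 1% (v/v) final DMSO. The first screen used a single concentration with controls in quadruplicate. Dose-response used 0.5–100 μM in triplicate. Controls: DMSO vehicle, hydrogen peroxide (positive), untreated (negative). Hoechst 33342 plus PI were added 2 h before automated imaging, and colocalised signal was scored as dead. […] Two-tailed t-test versus DMSO.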

HDAC7 = molecular target: T1, HDAC7 (Homo sapiens, UniProt Q8WUI4); test: HDAC enzyme activity assay; format: biochemical
T1 sequence (Q8WUI4 1-952): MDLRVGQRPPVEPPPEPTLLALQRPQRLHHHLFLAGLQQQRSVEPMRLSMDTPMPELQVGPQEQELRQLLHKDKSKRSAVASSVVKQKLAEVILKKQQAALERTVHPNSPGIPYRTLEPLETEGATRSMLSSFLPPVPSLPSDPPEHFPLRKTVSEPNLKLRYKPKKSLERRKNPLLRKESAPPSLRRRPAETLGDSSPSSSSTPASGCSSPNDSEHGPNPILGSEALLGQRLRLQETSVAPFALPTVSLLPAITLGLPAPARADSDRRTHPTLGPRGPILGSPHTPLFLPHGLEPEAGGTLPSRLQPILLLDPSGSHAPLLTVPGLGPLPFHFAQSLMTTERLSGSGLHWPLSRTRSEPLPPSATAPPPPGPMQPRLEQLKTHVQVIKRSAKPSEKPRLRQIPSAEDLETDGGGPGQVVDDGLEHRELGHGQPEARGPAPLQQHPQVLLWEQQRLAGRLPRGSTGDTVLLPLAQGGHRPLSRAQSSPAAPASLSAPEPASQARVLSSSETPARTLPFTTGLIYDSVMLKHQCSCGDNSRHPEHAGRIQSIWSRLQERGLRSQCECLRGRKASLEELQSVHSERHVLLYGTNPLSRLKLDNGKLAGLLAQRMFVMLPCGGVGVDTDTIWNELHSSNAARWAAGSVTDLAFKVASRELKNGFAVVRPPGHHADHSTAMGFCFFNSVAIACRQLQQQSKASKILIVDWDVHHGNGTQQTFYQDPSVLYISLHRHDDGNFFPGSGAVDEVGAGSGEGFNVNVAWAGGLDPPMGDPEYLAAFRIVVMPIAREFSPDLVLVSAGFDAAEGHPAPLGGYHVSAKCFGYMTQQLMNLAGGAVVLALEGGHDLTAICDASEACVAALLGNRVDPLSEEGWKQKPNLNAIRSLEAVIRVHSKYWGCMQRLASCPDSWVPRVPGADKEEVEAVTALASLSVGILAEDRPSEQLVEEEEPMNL
Procedure, shortened: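 Commercial HDAC7 was preincubated with serial inhibitor dilutions for 60 min at 30 °C in 25 mM Tris-HCl pH 8.0, 75 mM KCl and 0.001% Pluronic F-127. The AMC-substrate reaction ran 60 min at 30 °C, followed by trypsin development and fluorescence reading at Ex 350/Em 450 nm. IC50 came from a four-parameter logistic fit.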

HDAC8 [1] = molecular target: T2, HDAC8 (Homo sapiens, UniProt Q9BY41); test: HDAC enzyme activity assay; format: biochemical; settings: for remaining activity at 50 µM: read-out: Residual HDAC8 activity at 50 μM
T2 sequence (Q9BY41 1-377): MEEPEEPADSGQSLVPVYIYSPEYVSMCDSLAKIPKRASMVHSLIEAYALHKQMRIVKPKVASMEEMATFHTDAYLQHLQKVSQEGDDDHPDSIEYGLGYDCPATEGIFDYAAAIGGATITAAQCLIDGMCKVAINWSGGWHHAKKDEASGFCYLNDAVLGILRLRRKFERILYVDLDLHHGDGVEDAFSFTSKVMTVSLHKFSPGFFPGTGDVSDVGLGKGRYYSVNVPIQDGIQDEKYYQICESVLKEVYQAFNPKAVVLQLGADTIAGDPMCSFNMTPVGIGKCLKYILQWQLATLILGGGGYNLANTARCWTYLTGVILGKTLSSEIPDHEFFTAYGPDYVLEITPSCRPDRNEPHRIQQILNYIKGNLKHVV
Procedure, shortened: (§2)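 HDAC4 and HDAC8 were in-house recombinant enzymes. Each was preincubated with inhibitor, either a single 50 μM screen or serial dilutions, for 60 min at 30 °C in Tris-HCl pH 8.0/KCl/Pluronic buffer. Substrate was 20 μM Boc-Lys(trifluoroacetyl)-AMC for 60 min at 30 °C, stopped with 1.7 μM SATFMK, and developed with trypsin. AMC fluorescence was read at 350/450 nm and reported as residual activity or as IC50 from a four-parameter logistic fit.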

HDAC3 = HDAC3 (Homo sapiens, UniProt O15379); test: HDAC enzyme activity assay; format: biochemical
Sequence of HDAC3 (O15379 whole entry): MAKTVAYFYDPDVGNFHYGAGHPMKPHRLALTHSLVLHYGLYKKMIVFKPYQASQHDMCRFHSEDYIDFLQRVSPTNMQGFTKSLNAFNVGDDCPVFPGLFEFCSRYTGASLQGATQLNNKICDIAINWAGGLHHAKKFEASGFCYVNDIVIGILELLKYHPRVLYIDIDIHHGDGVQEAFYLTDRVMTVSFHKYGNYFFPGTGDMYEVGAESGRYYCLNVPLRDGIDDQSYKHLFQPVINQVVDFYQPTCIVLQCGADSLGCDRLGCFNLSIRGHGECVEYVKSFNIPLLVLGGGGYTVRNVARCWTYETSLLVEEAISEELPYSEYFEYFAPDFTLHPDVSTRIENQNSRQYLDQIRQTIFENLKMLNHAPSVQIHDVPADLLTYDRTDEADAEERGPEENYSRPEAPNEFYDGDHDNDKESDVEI
Sequence of HDAC3 (Q9Y618 395-489 partner limits assumed): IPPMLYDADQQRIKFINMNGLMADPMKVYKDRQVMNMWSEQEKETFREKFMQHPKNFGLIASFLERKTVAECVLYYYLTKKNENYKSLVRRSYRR
Procedure, shortened: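 Commercial enzyme was preincubated with serial inhibitor dilutions for 60 min at 30 °C in 25 mM Tris-HCl pH 8.0, 75 mM KCl and 0.001% Pluronic F-127. Reaction was started with 50 μM Boc-Lys(acetyl)-AMC, run 60 min at 30 °C, and stopped with 4.17 μM SAHA. Trypsin (0.4 mg/ml) released AMC, read at Ex 350/Em 450 nm. IC50 came from a four-parameter logistic fit.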

HDAC8 [2] = molecular target: T2, HDAC8; test: Thermal shift assay; format: binding
CEM cells = test: Apoptosis by annexin V-FITC/PI flow cytometry; format: cell-based, human; settings: compound at CC50 (IC50) concentration, 24 h
Procedure, shortened: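 CEM cells were seeded in 24-well plates and held overnight at 37 °C in CO2. Medium was replaced and cells were exposed to test compound for 24 h. Controls were untreated cells and 1% DMSO. Cells were PBS-washed and spun at 500 × g for 5 min at 4 °C, then resuspended in ice-cold binding buffer with annexin V-FITC and PI. They were kept 15 min on ice in the dark, diluted, and read by flow cytometry for live and apoptotic fractions.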

HDAC4 = HDAC4 (Homo sapiens, UniProt P56524); test: HDAC enzyme activity assay; format: biochemical; settings: for remaining activity at 50 µM: read-out: Residual HDAC4 activity at 50 μM
Sequence of HDAC4 (P56524 648-1057 limits assumed): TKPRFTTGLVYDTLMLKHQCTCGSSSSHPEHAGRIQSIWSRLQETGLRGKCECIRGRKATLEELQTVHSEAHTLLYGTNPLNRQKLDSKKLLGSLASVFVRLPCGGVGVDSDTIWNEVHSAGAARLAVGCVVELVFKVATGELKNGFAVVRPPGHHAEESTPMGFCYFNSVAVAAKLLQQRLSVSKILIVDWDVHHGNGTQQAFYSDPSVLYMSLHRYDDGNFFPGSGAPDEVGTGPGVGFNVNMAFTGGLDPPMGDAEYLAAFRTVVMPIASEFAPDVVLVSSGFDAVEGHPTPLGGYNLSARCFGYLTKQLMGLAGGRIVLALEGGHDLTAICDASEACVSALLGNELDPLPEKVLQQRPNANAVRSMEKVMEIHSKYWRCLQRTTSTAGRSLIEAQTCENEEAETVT
Procedure, shortened: as §2

KCL-22 leukemia cells = test: Differential Nuclear Staining; format: cell-based, human; settings: Homo sapiens, KCL-22, 48 h
Procedure, shortened: as §1

[3] = read-out: IC50 HDAC4, HDAC panel, no unit in table, text b26: micromolar range

| Structure (SMILES) | cell death at 100 μM (K-562 leukemia cells; K562, DNS assay, 48 h, 100 μM) [% cell death at 100 μM] | IC50 (HDAC7) [µM] | IC50 (HDAC8 [1]) [µM] | remaining activity at 50 µM (HDAC8 [1]) [%] | IC50 (HDAC3) [µM] | Thermal shift (ΔT), stabilizing effect on HDAC8 (HDAC8 [2]) | live cells (CEM cells) [%] | percent of apoptotic cells (CEM cells) [%] | IC50 (HDAC4) [µM] | IC50 (HDAC4; [3]) [µM] | remaining activity at 50 µM (HDAC4) [%] | CC50 (KCL-22 leukemia cells) [µM] | CC50 (K-562 leukemia cells; Homo sapiens, K562, 48 h) [µM] |
| --- | --- | --- | --- | --- | --- | --- | --- | --- | --- | --- | --- | --- | --- |
| Cc1c(NC(=O)CN2C(=O)SC(=Cc3ccccn3)C2=O)c(=O)n(-c2ccccc2)n1C [Compound P10, N-(1,5-dimethyl-3-oxo-2-phenyl-2,3-dihydro-1H-pyrazol-4-yl)-2-(2,4-dioxo-5-(pyridin-2-ylmethylene)thiazolidin-3-yl)acetamide] | 27.06 | > 50 | 23 ± 1.1 | 17 | > 50 | did not confer significant stability to the protein | 29.89 | 55.19 | > 50 | > 50 | 76 | 17.4 ± 2.4 |  |
| O=C(CN1C(=O)SC(=Cc2ccccn2)C1=O)Nc1nc2ccccc2s1 [Compound P19, N-(benzo[d]thiazol-2-yl)-2-(2,4-dioxo-5-(pyridin-2-ylmethylene)thiazolidin-3-yl)acetamide] |  | > 50 | 9.3 ± 1 | 22 | > 50 | about 0.3 °C | 30.86 | 60.97 | > 50 | > 50 | 97 | 43.2 ± 0.23 | 85.4 ± 3.25 |
